Reference: ChEMBL document CHEMBL1125678, “Quinazolineacetic acids and related analogues as aldose reductase inhibitors” (J Med Chem, 1991)
Values belong to the molecule of their own block, whether it stands above or below them.

Columns and labels:
[1] = molecular target: Aldo-keto reductase family 1 member B1 (Bos taurus) (UniProt P16116); test: In vitro inhibition of aldose reductase in partially purified bovine lens preparation at a concentration of 10e -7M.
Outline: (§1)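 Enzyme from bovine lens, partially purified by the cited method with the final chromatographic step omitted. DL-Glyceraldehyde was the substrate. Test compounds were run in duplicate at 1×10⁻⁵, 1×10⁻⁶, 1×10⁻⁷ or 4×10⁻⁸ M. Values are % inhibition of enzymatic activity.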

Rattus norvegicus [2] = test: In vivo inhibition of galactitol accumulation in the sciatic nerve of rats fed 20% galactose for 4 day at 115 mg/kg/day dose; type: functional
Outline: (§2)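 Male Sprague-Dawley rats (50–70 g) in groups of six were fed chow with 20% (w/w) galactose. Controls received 20% glucose instead. Test compound was mixed into the diet, and dose was calculated from actual food intake. Rats were killed by decapitation after 4 days. Result is % lowering of tissue galactitol versus galactose-fed controls, as the mean of six animals, compared by Dunnett's multiple comparison.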

Rattus norvegicus [3] = test: In vivo inhibition of galactitol accumulation in the diaphragm of rats fed 20% galactose for 4 day at 115 mg/kg/day dose; type: functional; outline: as §2
[4] = molecular target: Aldo-keto reductase family 1 member B1 (Bos taurus) (UniProt P16116); test: In vitro inhibition of aldose reductase in partially purified bovine lens preparation at a concentration of 4*10e -8M.; outline: as §1
[5] = molecular target: Aldo-keto reductase family 1 member B1 (Bos taurus) (UniProt P16116); test: in vitro inhibition of aldose reductase in partially purified bovine lens preparation at a concentration of 10e -5M.
Rattus norvegicus [6] = test: In vivo inhibition of galactitol accumulation in the sciatic nerve of rats fed 20% galactose for 4 day at 90 mg/kg/day dose; NS = No Significant inhibition of polyol accumulation; type: functional, organism-based; outline: as §2
Rattus norvegicus [7] = test: In vivo inhibition of galactitol accumulation in the diaphragm of rats fed 20% galactose for 4 day at 90 mg/kg/day dose; NS = No Significant inhibition of polyol accumulation; type: functional, organism-based; outline: as §2
Rattus norvegicus [8] = test: In vivo inhibition of galactitol accumulation in the diaphragm of rats fed 20% galactose for 4 day at 101 mg/kg/day dose; type: functional; outline: as §2
Rattus norvegicus [9] = test: In vivo inhibition of galactitol accumulation in the sciatic nerve of rats fed 20% galactose for 4 day at 101 mg/kg/day dose; type: functional; outline: as §2
Rattus norvegicus [10] = test: In vivo inhibition of galactitol accumulation in the diaphragm of rats fed 20% galactose for 4 day at 91 mg/kg/day dose; type: functional; outline: as §2
Rattus norvegicus [11] = test: In vivo inhibition of galactitol accumulation in the sciatic nerve of rats fed 20% galactose for 4 day at 91 mg/kg/day dose; type: functional; outline: as §2
[12] = molecular target: Aldo-keto reductase family 1 member B1 (Bos taurus) (UniProt P16116); test: in vitro inhibition of Aldose reductase in partially purified bovine lens preparation at a concentration of 10e-6 M.
Rattus norvegicus [13] = test: In vivo inhibition of galactitol accumulation in the diaphragm of rats fed 20% galactose for 4 day at 79 mg/kg/day dose; NS = No Significant inhibition of polyol accumulation; type: functional, organism-based; outline: as §2
Rattus norvegicus [14] = test: In vivo inhibition of galactitol accumulation in the sciatic nerve of rats fed 20% galactose for 4 day at 79 mg/kg/day dose; NS = No Significant inhibition of polyol accumulation; type: functional, organism-based; outline: as §2
[15] = molecular target: Aldo-keto reductase family 1 member B1 (Bos taurus) (UniProt P16116); test: In vitro inhibition of Aldose reductase in partially purified bovine lens preparation at a concentration of 10e -7M.; outline: as §1
Rattus norvegicus [16] = test: In vivo inhibition of galactitol accumulation in the diaphragm of rats fed 20% galactose for 4 day at 109 mg/kg/day dose; type: functional; outline: as §2
Rattus norvegicus [17] = test: In vivo inhibition of galactitol accumulation in the sciatic nerve of rats fed 20% galactose for 4 day at 95 mg/kg/day dose; NS= No Significant inhibition of polyol accumulation; type: functional, organism-based
Rattus norvegicus [18] = test: In vivo inhibition of galactitol accumulation in the diaphragm of rats fed 20% galactose for 4 day at 90 mg/kg/day dose; type: functional; outline: as §2
Rattus norvegicus [19] = test: In vivo inhibition of galactitol accumulation in the diaphragm of rats fed 20% galactose for 4 day at 88 mg/kg/day dose; type: functional, organism-based; outline: as §2
Rattus norvegicus [20] = test: In vivo inhibition of galactitol accumulation in the sciatic nerve of rats fed 20% galactose for 4 day at 88 mg/kg/day dose; NS = No Significant inhibition of polyol accumulation; type: functional, organism-based; outline: as §2
Rattus norvegicus [21] = test: In vivo inhibition of galactitol accumulation in the diaphragm of rats fed 20% galactose for 4 day at 92 mg/kg/day dose; type: functional; outline: as §2
Rattus norvegicus [22] = test: In vivo inhibition of galactitol accumulation in the sciatic nerve of rats fed 20% galactose for 4 day at 92 mg/kg/day dose; type: functional
Rattus norvegicus [23] = test: In vivo inhibition of galactitol accumulation in the diaphragm of rats fed 20% galactose for 4 day at 100 mg/kg/day dose; type: functional; outline: as §2
Rattus norvegicus [24] = test: In vivo inhibition of galactitol accumulation in the sciatic nerve of rats fed 20% galactose for 4 day at 100 mg/kg/day dose; NS = No Significant inhibition of polyol accumulation; type: functional, organism-based; outline: as §2
Rattus norvegicus [25] = test: In vivo inhibition of galactitol accumulation in the diaphragm of rats fed 20% galactose for 4 day at 81 mg/kg/day dose; type: functional; outline: as §2
Rattus norvegicus [26] = test: in vivo inhibition of galactitol accumulation in the sciatic nerve of rats fed 20% galactose for 4 day; conditions: 96 h
Rattus norvegicus [27] = test: In vivo inhibition of galactitol accumulation in the diaphragm of rats fed 20% galactose for 4 day at 97 mg/kg/day dose; type: functional; outline: as §2
Rattus norvegicus [28] = test: In vivo inhibition of galactitol accumulation in the sciatic nerve of rats fed 20% galactose for 4 day at 97 mg/kg/day dose; type: functional
Rattus norvegicus [29] = test: In vivo inhibition of galactitol accumulation in the diaphragm of rats fed 20% galactose for 4 day at 103 mg/kg/day dose; type: functional; outline: as §2
Rattus norvegicus [30] = test: In vivo inhibition of galactitol accumulation in the diaphragm of rats fed 20% galactose for 4 day at 105 mg/kg/day dose; NS = No Significant inhibition of polyol accumulation; type: functional, organism-based; outline: as §2
Rattus norvegicus [31] = test: In vivo inhibition of galactitol accumulation in the sciatic nerve of rats fed 20% galactose for 4 day at 105 mg/kg/day dose; NS = No Significant inhibition of polyol accumulation; type: functional, organism-based; outline: as §2
Rattus norvegicus [32] = test: In vivo inhibition of galactitol accumulation in the sciatic nerve of rats fed 20% galactose for 4 day at 102 mg/kg/day dose; type: functional; outline: as §2
Rattus norvegicus [33] = test: In vivo inhibition of galactitol accumulation in the diaphragm of rats fed 20% galactose for 4 day at 102 mg/kg/day dose; type: functional; outline: as §2

Compound: CC(C)c1nc2ccc(Br)cc2c(=O)n1CC(=O)O
- inhibition [5]: 40%
- Lowering (Rattus norvegicus [6]): Not significant
- Lowering (Rattus norvegicus [7]): Not significant

Compound: O=C(O)Cn1c(=O)n(Cc2ccc(Cl)c(Cl)c2)c(=O)c2cc(Cl)ccc21
- inhibition [1]: 88%
- Lowering (Rattus norvegicus [8]): 68%
- Lowering (Rattus norvegicus [9]): 38%
- inhibition [4]: 64%

Compound: Cc1nc2cc3ccccc3cc2c(=O)n1CC(=O)O
- inhibition [12]: 76%
- Lowering (Rattus norvegicus [13]): Not significant
- Lowering (Rattus norvegicus [14]): Not significant
- inhibition [15]: 28%

Compound: O=C(O)CN1C(=O)N(Cc2ccc(Cl)c(Cl)c2)Cc2ccccc21
- inhibition [1]: 53%
- Lowering (Rattus norvegicus [16]): 30%
- inhibition [4]: 31%
- Lowering (Rattus norvegicus [17]): Not significant

Compound: O=C(O)CN1CN(Cc2ccc(Br)cc2F)c2ccc(Cl)cc2C1=O
- inhibition [1]: 51%
- inhibition [4]: 23%
- Lowering (Rattus norvegicus [17]): Not significant
- Lowering (Rattus norvegicus [18]): 38%

Compound: Cc1sc2c(c1C)c(=O)n(CC(=O)O)c(=O)n2Cc1ccc(Cl)c(Cl)c1
- inhibition [1]: 79%
- Lowering (Rattus norvegicus [19]): Not significant
- inhibition [4]: 51%
- Lowering (Rattus norvegicus [20]): Not significant

Compound: O=C(O)Cn1c(=O)c2c3c(sc2n(Cc2ccc(Cl)c(Cl)c2)c1=O)CCCC3
- inhibition [1]: 86%
- Lowering (Rattus norvegicus [23]): 19%
- inhibition [4]: 63%
- Lowering (Rattus norvegicus [24]): Not significant

Compound: O=C(O)CN1Cc2ccccc2N(Cc2ccc(Cl)c(Cl)c2)C1=O
- inhibition [1]: 68%
- Lowering (Rattus norvegicus [25]): 38%
- inhibition [4]: 41%
- Lowering (Rattus norvegicus [17]): Not significant

Compound: COc1ccc2c(C(=S)N(C)CC(=O)O)cccc2c1C(F)(F)F [TOLRESTAT]
- ED50 (Rattus norvegicus [26]): 6.4 mg/kg/day

Compound: Cc1ccc2c(c1)c(=O)n(CC(=O)O)c(=O)n2Cc1ccc(Cl)c(Cl)c1
- inhibition [1]: 80%
- Lowering (Rattus norvegicus [32]): 65%
- inhibition [4]: 40%
- Lowering (Rattus norvegicus [33]): 76%

Now from value to molecule, other results behind:

- inhibition [1]: 71%
- inhibition [4]: 34%
Compound: O=C(O)Cn1c(=O)c2ccccc2n(Cc2ccc(Br)cc2F)c1=O
- Lowering (Rattus norvegicus [2]): 54%
- Lowering (Rattus norvegicus [3]): 58%

- inhibition [1]: 80%
- inhibition [4]: 51%
Compound: O=C(O)Cn1c(=O)c2cc(Cl)ccc2n(Cc2ccc(Br)cc2F)c1=O
- Lowering (Rattus norvegicus [10]): 78%
- Lowering (Rattus norvegicus [11]): 47%

- inhibition [1]: 83%
- inhibition [4]: 47%
Compound: O=C(O)Cn1c(=O)c2cc(Br)ccc2n(Cc2ccc(Cl)c(Cl)c2)c1=O
- Lowering (Rattus norvegicus [21]): 78%
- Lowering (Rattus norvegicus [22]): 62%

- inhibition [1]: 83%
- inhibition [4]: 64%
Compound: O=C(O)Cn1c(=O)c2cc(I)ccc2n(Cc2ccc(Br)cc2F)c1=O
- Lowering (Rattus norvegicus [27]): 83%
- Lowering (Rattus norvegicus [28]): 64%

- inhibition [1]: 74%
- inhibition [4]: 53%
Compound: O=C(O)Cn1c(=O)c2ccc(F)cc2n(Cc2ccc(Br)cc2F)c1=O
- Lowering (Rattus norvegicus [29]): 63%
- Lowering (Rattus norvegicus [17]): Not significant

- inhibition [1]: 68%
- inhibition [4]: 43%
Compound: O=C(O)Cn1c(=O)c2sccc2n(Cc2ccc(Br)cc2F)c1=O
- Lowering (Rattus norvegicus [30]): Not significant
- Lowering (Rattus norvegicus [31]): Not significant
